Results reported in ChEMBL document CHEMBL1122917, “Vinblastin-23-oyl amino acid derivatives: chemistry, physicochemical data, toxicity, and antitumor activities against P388 and L1210 leukemias” (J Med Chem, 1985).

Legend:
Format in all cases: functional
Mus musculus [1] = experiment: Number of survivors on 60th day at dose 60 mg/kg/day in 10 mice implanted with P388 leukemia cell line; 0/10
Procedure, shortened: (§1)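 Female DBA2 mice inoculated iv on day 0 with 10^4 P388 cells; single iv treatment on day 1 with drug as sulfate salt in physiological saline. Survival followed; %ILS from all deaths and survivors as (T/C × 100) − 100, maximal MST 30 days; survivors counted on days 30 and 60. Most experiments confirmed three times.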

Mus musculus [2] = experiment: Percent increase in life span at dose 80 mg/kg/day in 10 mice implanted with P388 leukemia cell line; procedure, shortened: as §1
Mus musculus [3] = experiment: Percent increase in life span at dose 40 mg/kg/day in 10 mice implanted with P388 leukemia cell line; procedure, shortened: as §1
Mus musculus [4] = experiment: Number of survivors on 60th day at dose 80 mg/kg/day in 8 mice implanted with P388 leukemia cell line; 0/8
Mus musculus [5] = experiment: Percent increase in life span at dose 60 mg/kg/day in 10 mice implanted with P388 leukemia cell line; procedure, shortened: as §1
Mus musculus [6] = experiment: Number of survivors on 60th day at dose 40 mg/kg/day in 10 mice implanted with P388 leukemia cell line; 0/10
Mus musculus [7] = experiment: Number of survivors on 30th day at dose 40 mg/kg/day in 10 mice implanted with P388 leukemia cell line; 0/10
Mus musculus [8] = experiment: Number of survivors on 30th day at dose 80 mg/kg/day in 8 mice implanted with P388 leukemia cell line; 0/8
Mus musculus [9] = experiment: Number of survivors on 30th day at dose 60 mg/kg/day in 10 mice implanted with P388 leukemia cell line; 0/10
Mus musculus [10] = experiment: Percent increase in life span at dose 10 mg/kg/day in 10 mice implanted with P388 leukemia cell line; procedure, shortened: as §1
Mus musculus [11] = experiment: Percent increase in life span at dose 7.5 mg/kg/day in 10 mice implanted with P388 leukemia cell line
Mus musculus [12] = experiment: Percent increase in life span at dose 5 mg/kg/day in 10 mice implanted with P388 leukemia cell line; procedure, shortened: as §1
Mus musculus [13] = experiment: Number of survivors on 60th day at dose 5 mg/kg/day in 10 mice implanted with P388 leukemia cell line; 0/10
Mus musculus [14] = experiment: Number of survivors on 30th day at dose 5 mg/kg/day in 10 mice implanted with P388 leukemia cell line; 0/10
Mus musculus [15] = experiment: Number of survivors on 60th day at dose 10 mg/kg/day in 10 mice implanted with P388 leukemia cell line; 0/10
Mus musculus [16] = experiment: Number of survivors on 30th day at dose 10 mg/kg/day in 10 mice implanted with P388 leukemia cell line; 0/10
Mus musculus [17] = experiment: Number of survivors on 60th day at dose 7.5 mg/kg/day in 10 mice implanted with P388 leukemia cell line; 0/10
Mus musculus [18] = experiment: Number of survivors on 30th day at dose 7.5 mg/kg/day in 10 mice implanted with P388 leukemia cell line; 0/10
Mus musculus [19] = experiment: Number of survivors on 60th day at dose 12.5 mg/kg/day in 10 mice implanted with P388 leukemia cell line
Mus musculus [20] = experiment: Number of survivors on 60th day at dose 15 mg/kg/day in 10 mice implanted with P388 leukemia cell line
Mus musculus [21] = experiment: Number of survivors on 60th day at dose 25 mg/kg/day in 10 mice implanted with P388 leukemia cell line
Mus musculus [22] = experiment: Percent increase in life span at dose 12.5 mg/kg/day in 10 mice implanted with P388 leukemia cell line; procedure, shortened: as §1
Mus musculus [23] = experiment: Percent increase in life span at dose 15 mg/kg/day in 10 mice implanted with P388 leukemia cell line; procedure, shortened: as §1
Mus musculus [24] = experiment: Percent increase in life span at dose 25 mg/kg/day in 10 mice implanted with P388 leukemia cell line
Mus musculus [25] = experiment: Percent increase in life span of DBA2 mice after inoculation with L1210 leukemia intravenously at a dose of 12.5 mg/kg per day; settings: route intravenous
Procedure, shortened: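 Female DBA2 mice inoculated iv on day 0 with 10^4 L1210 cells; drugs given iv as sulfate salts in physiological saline, mostly once on day 1. %ILS from all deaths and survivors as (T/C × 100) − 100; survivors scored on days 30 and 60.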

Mus musculus [26] = experiment: Number of survivors on 60th day at dose 5 mg/kg/day in 10 mice implanted with P388 leukemia cell line
Mus musculus [27] = experiment: Number of survivors on 30th day at dose 25 mg/kg/day in 10 mice implanted with P388 leukemia cell line
Mus musculus [28] = experiment: Number of survivors of DBA2 mice on 60th day after inoculation with L1210 leukemia cell line intravenously at a dose of 12.5 mg/kg/day; 0/10; settings: route intravenous
Mus musculus [29] = experiment: Number of survivors of DBA2 mice on 30th day after inoculation with L1210 leukemia cell line intravenously at a dose of 12.5 mg/kg/day; 0/10; settings: route intravenous
Mus musculus [30] = experiment: Number of survivors on 30th day at dose 5 mg/kg/day in 10 mice implanted with P388 leukemia cell line
Mus musculus [31] = experiment: Number of survivors on 60th day at dose 10 mg/kg/day in 10 mice implanted with P388 leukemia cell line
Mus musculus [32] = experiment: Number of survivors on 30th day at dose 12.5 mg/kg/day in 10 mice implanted with P388 leukemia cell line
Mus musculus [33] = experiment: Number of survivors on 30th day at dose 10 mg/kg/day in 10 mice implanted with P388 leukemia cell line
Mus musculus [34] = experiment: Number of survivors on 30th day at dose 15 mg/kg/day in 10 mice implanted with P388 leukemia cell line

`CCCCCCCCOC(=O)[C@H](CC(C)C)NC(=O)[C@@]1(O)[C@H](O)[C@]2(CC)C=CCN3CC[C@@]4(c5cc([C@@]6(C(=O)OC)C[C@H]7C[N@](CCc8c6[nH]c6ccccc86)C[C@](O)(CC)C7)c(OC)cc5N(C)[C@@]14C)[C@@H]32` gave a Survivors (Mus musculus [1]) of 0, an ILS at 80 mg/kg/day (Mus musculus [2]) of 9.5% and an ILS at 40 mg/kg/day (Mus musculus [3]) of -0.9%. For the same compound, the Survivors (Mus musculus [4]) was 0, the ILS at 60 mg/kg/day (Mus musculus [5]) was 7.8% and the Survivors (Mus musculus [6]) was 0. It also gave a Survivors (Mus musculus [7]) of 0, a Survivors (Mus musculus [8]) of 0 and a Survivors (Mus musculus [9]) of 0.
`CCOC(=O)[C@H](CO)NC(=O)[C@@]1(O)[C@H](O)[C@]2(CC)C=CCN3CC[C@@]4(c5cc([C@@]6(C(=O)OC)C[C@H]7C[N@](CCc8c6[nH]c6ccccc86)C[C@](O)(CC)C7)c(OC)cc5N(C)[C@@]14C)[C@@H]32` gave an ILS at 10 mg/kg/day (Mus musculus [10]) of 32%, an ILS at 7.5 mg/kg/day (Mus musculus [11]) of 26% and an ILS at 5 mg/kg/day (Mus musculus [12]) of 16%. It also gave a Survivors (Mus musculus [13]) of 0, a Survivors (Mus musculus [14]) of 0 and a Survivors (Mus musculus [15]) of 0. For the same compound, the Survivors (Mus musculus [16]) was 0, the Survivors (Mus musculus [17]) was 0 and the Survivors (Mus musculus [18]) was 0.
With `CCOC(=O)[C@H](C)NC(=O)[C@@]1(O)[C@H](O)[C@]2(CC)C=CCN3CC[C@@]4(c5cc([C@@]6(C(=O)OC)C[C@H]7C[N@](CCc8c6[nH]c6ccccc86)C[C@](O)(CC)C7)c(OC)cc5N(C)[C@@]14C)[C@@H]32` the ILS at 10 mg/kg/day (Mus musculus [10]) was 36.8%, the Survivors (Mus musculus [19]) was 1 and the Survivors (Mus musculus [20]) was 0. It also gave a Survivors (Mus musculus [21]) of 1, an ILS at 12.5 mg/kg/day (Mus musculus [22]) of 46% and an ILS at 15 mg/kg/day (Mus musculus [23]) of 39%. For the same compound, the ILS at 25 mg/kg/day (Mus musculus [24]) was 63.8%, the ILS at 5 mg/kg/day (Mus musculus [12]) was 27.6% and the ILS at 12.5 mg/kg/day (Mus musculus [25]) was 50%. For the same compound, the Survivors (Mus musculus [26]) was 0, the Survivors (Mus musculus [27]) was 2 and the Survivors (Mus musculus [28]) was 0. For the same compound, the Survivors (Mus musculus [29]) was 0, the Survivors (Mus musculus [30]) was 0 and the Survivors (Mus musculus [31]) was 2. The Survivors (Mus musculus [32]) was 1, the Survivors (Mus musculus [33]) was 2 and the Survivors (Mus musculus [34]) was 0.
